Key:
[1] = Inhibition of chimeric mouse-human sEH assessed as 6,8-difluoro-4-methylumbelliferyl trans-2,3-epoxy-3-phenylpropylcarbonate hydrolysis preincubated for 10 mins before addition of substrate by fluorometric assay
[2] = Metabolic stability in human liver microsomes assessed as compound remaining after 30 mins; assay type: ADME, Microsome; settings: read-out: Stability
Method in brief: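 Pooled human liver microsomes, compound at 1 μM in 100 mM phosphate buffer pH 7.4. NADP+ regenerating system (1 mM NADP+, 5 mM isocitric acid, 1 U/mL isocitric dehydrogenase) with 1 mM MgCl2. Read-out is percent parent remaining after 30 min incubation.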

[3] = system: soluble epoxide hydrolase (Chlorocebus aethiops); experiment: Inhibition of native sEH in african green monkey COS7 cells assessed as 11,12-epoxyeicosatrienoic acid hydrolysis preincubated for 1 hr before substrate addition measured after 2 hrs by LC/MS/MS; settings: cos-7

Compound | IC50 [1] | remaining at 0.5 h [2] | IC50 [3]
CC(C)(C)OC(=O)N1CCC(CC(=O)Nc2nc3ccccc3o2)CC1 | 94.3 nM | 83% | 10.3 nM
CC(C)(C)OC(=O)N1CCC(CC(=O)Nc2nc3cc(Cl)ccc3o2)CC1 | 6.92 nM | 43% | 1.54 nM
Cc1ccc2oc(NC(=O)CC3CCN(C(=O)OC(C)(C)C)CC3)nc2c1 | 11.4 nM | 6% | 0.486 nM
Cc1cc(C)c2oc(NC(=O)CC3CCN(C(=O)OC(C)(C)C)CC3)nc2c1 | 73 nM | 22% | 4.38 nM
Cc1cccc2oc(NC(=O)CC3CCN(C(=O)OC(C)(C)C)CC3)nc12 | 272 nM | – | –
Cc1ccc2nc(NC(=O)CC3CCN(C(=O)OC(C)(C)C)CC3)oc2c1 | 202 nM | – | –
CC(=O)c1ccc(N2CCC(CC(=O)Nc3nc4cc(C)cc(C)c4o3)CC2)cc1 | 46.5 nM | 22% | 1.42 nM

Results, then the compound that gave them:

IC50 [1] | remaining at 0.5 h [2] | IC50 [3] | Compound
109 nM | – | – | CC(=O)c1ccc(N2CCC(CC(=O)Nc3nc4c(C)cccc4o3)CC2)cc1
19.4 nM | 62% | 22 nM | CC(=O)c1ccc(N2CCC(CC(=O)Nc3nc4ccccc4o3)CC2)cc1
3.58 nM | 45% | 4.68 nM | CC(=O)c1ccc(N2CCC(CC(=O)Nc3nc4cc(Cl)ccc4o3)CC2)cc1
3.61 nM | 53% | 5.76 nM | CC(=O)c1ccc(N2CCC(CC(=O)Nc3nc4cc(C)ccc4o3)CC2)cc1
184 nM | – | – | CC(=O)c1ccc(N2CCC(CC(=O)Nc3nc4ccc(C)cc4o3)CC2)cc1

Reference: ChEMBL document CHEMBL1687902, “Discovery of potent inhibitors of soluble epoxide hydrolase by combinatorial library design and structure-based virtual screening” (J Med Chem, 2011)
